Data published in ChEMBL document CHEMBL1122644, “Ring-substituted 1,2-dialkylated 1,2-bis(hydroxyphenyl)ethanes. 2. Synthesis and estrogen receptor binding affinity of 4,4'-, 5,5'-, and 6,6'-disubstituted metahexestrols” (J Med Chem, 1984).
Each block holds one compound with its values, some of them ahead of it.

How the values were obtained:
[1] = target: Estrogen receptor (Bos taurus) (UniProt Q9XSB5+P49884); test: Relative binding affinity for calf uterine estrogen receptor is the ratio of molar concentrations of 17-beta-estradiol and compound required to decrease amount of bound [3H]-E2 by 50% X 100.; format: protein assay
Outline: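 Calf uterine cytosol incubated with [3H]estradiol and competitor at 4 °C for 16 h. Free ligand removed with dextran-coated charcoal, then centrifuged and a supernatant aliquot counted. Six competitor concentrations chosen to span 50% competition on a semilog plot. Molar concentrations of unlabeled estradiol and test compound giving 50% reduction in binding were read from the plot.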

[2] = target: T1, Estrogen receptor (Mus musculus) (UniProt O08537+P19785); test: Anti-estrogenic activity in mouse uterotrophic assay at 0 ug; format: functional; set-up: unit not given here
Outline: (§1)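 Immature female NMRI mice, 20 days old (14.5 ± 1.2 g), randomized into groups of 10. Test compound in olive oil (0.1 mL) given subcutaneously daily for 3 days alongside estrone stimulation. Uteri removed 24 h after last injection, fixed in Bouin's solution, washed, dried and weighed. Readout is inhibition of estrone-stimulated uterine growth.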

[3] = target: T1, Estrogen receptor (Mus musculus); test: Anti-estrogenic activity in mouse uterotrophic assay at 1 ug; format: functional; set-up: unit not given here; outline: as §1
[4] = target: T1, Estrogen receptor (Mus musculus); test: Anti-estrogenic activity in mouse uterotrophic assay at 10 ug; format: functional; set-up: unit not given here; outline: as §1
[5] = target: T1, Estrogen receptor (Mus musculus); test: Anti-estrogenic activity in mouse uterotrophic assay at 100 ug; format: functional; set-up: unit not given here; outline: as §1
[6] = target: T1, Estrogen receptor (Mus musculus); test: Estrogenic activity in mouse uterotrophic assay at 0 ug; format: functional; set-up: unit not given here
Outline: (§2)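 Uterotrophic test in 20-day-old immature female NMRI mice (14.5 ± 1.2 g), 10 per group. Daily s.c. injections of compound in 0.1 mL olive oil for 3 days. Uteri excised 24 h after final dose, Bouin-fixed, washed, dried and weighed to measure stimulation of uterine growth.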

[7] = target: T1, Estrogen receptor (Mus musculus); test: Estrogenic activity in mouse uterotrophic assay at 0.5 ug; format: functional; outline: as §2
[8] = target: T1, Estrogen receptor (Mus musculus); test: Estrogenic activity in mouse uterotrophic assay at 10 ug; format: functional; set-up: unit not given here; outline: as §2
[9] = target: T1, Estrogen receptor (Mus musculus); test: Estrogenic activity in mouse uterotrophic assay at 100 ug; format: functional; set-up: unit not given here; outline: as §2
[10] = target: T1, Estrogen receptor (Mus musculus); test: Estrogenic activity in mouse uterotrophic assay at 1000 ug; format: functional; set-up: unit not given here; outline: as §2
[11] = target: T1, Estrogen receptor (Mus musculus); test: Estrogenic activity in mouse uterotrophic assay at 5 ug; format: functional; outline: as §2
[12] = target: T1, Estrogen receptor (Mus musculus); test: Estrogenic activity in mouse uterotrophic assay at 50 ug; format: functional; outline: as §2
[13] = target: T1, Estrogen receptor (Mus musculus); test: Anti-estrogenic activity as inhibition of estrone-stimulated uterine growth in mice at 100 mg/kg; format: functional, organism-based; set-up: dose 100 mg/kg; outline: as §1
[14] = target: T1, Estrogen receptor (Mus musculus); test: Anti-estrogenic activity as inhibition of estrone-stimulated uterine growth in mice at 10 mg/kg; format: functional, organism-based; set-up: dose 10 mg/kg; outline: as §1
[15] = target: T1, Estrogen receptor (Mus musculus); test: Anti-estrogenic activity as inhibition of estrone-stimulated uterine growth in mice at 1 mg/kg; format: functional, organism-based; set-up: dose 1 mg/kg; outline: as §1
[16] = target: T1, Estrogen receptor (Mus musculus); test: Estrogenic activity in mouse uterotrophic assay at 1 ug; format: functional; outline: as §2
[17] = target: T1, Estrogen receptor (Mus musculus); test: Estrogenic activity in mouse uterotrophic assay at 0.1 ug; format: functional; outline: as §2
[18] = target: T1, Estrogen receptor (Mus musculus); test: Anti-estrogenic activity in mouse uterotrophic assay at 2.5 ug; format: functional; outline: as §1
[19] = target: T1, Estrogen receptor (Mus musculus); test: Anti-estrogenic activity in mouse uterotrophic assay at 25 ug; format: functional; outline: as §1
[20] = target: T1, Estrogen receptor (Mus musculus); test: Anti-estrogenic activity in mouse uterotrophic assay at 5 ug; format: functional; outline: as §1
[21] = target: T1, Estrogen receptor (Mus musculus); test: Anti-estrogenic activity in mouse uterotrophic assay at 50 ug; format: functional; outline: as §1
[22] = target: T1, Estrogen receptor (Mus musculus); test: Anti-estrogenic activity in mouse uterotrophic assay at 500 ug; format: functional; outline: as §1
[23] = target: T1, Estrogen receptor (Mus musculus); test: Estrogenic activity in mouse uterotrophic assay at 8 ug; format: functional; outline: as §2
[24] = target: T1, Estrogen receptor (Mus musculus); test: Estrogenic activity in mouse uterotrophic assay at 80 ug; format: functional; outline: as §2
[25] = target: T1, Estrogen receptor (Mus musculus); test: Estrogenic activity in mouse uterotrophic assay at 0.8 ug; format: functional; outline: as §2
[26] = target: T1, Estrogen receptor (Mus musculus); test: Estrogenic activity in mouse uterotrophic assay at 24 ug; format: functional; outline: as §2
[27] = target: T1, Estrogen receptor (Mus musculus); test: Anti-estrogenic activity as inhibition of estrone-stimulated uterine growth in mice at 2.5 mg/kg; format: functional, organism-based; set-up: dose 2.5 mg/kg; outline: as §1
[28] = target: T1, Estrogen receptor (Mus musculus); test: Estrogenic activity as uterotrophic effect in mice at 800 ug dose; format: functional; outline: as §2

T1 sequence (O08537 whole entry, looked up): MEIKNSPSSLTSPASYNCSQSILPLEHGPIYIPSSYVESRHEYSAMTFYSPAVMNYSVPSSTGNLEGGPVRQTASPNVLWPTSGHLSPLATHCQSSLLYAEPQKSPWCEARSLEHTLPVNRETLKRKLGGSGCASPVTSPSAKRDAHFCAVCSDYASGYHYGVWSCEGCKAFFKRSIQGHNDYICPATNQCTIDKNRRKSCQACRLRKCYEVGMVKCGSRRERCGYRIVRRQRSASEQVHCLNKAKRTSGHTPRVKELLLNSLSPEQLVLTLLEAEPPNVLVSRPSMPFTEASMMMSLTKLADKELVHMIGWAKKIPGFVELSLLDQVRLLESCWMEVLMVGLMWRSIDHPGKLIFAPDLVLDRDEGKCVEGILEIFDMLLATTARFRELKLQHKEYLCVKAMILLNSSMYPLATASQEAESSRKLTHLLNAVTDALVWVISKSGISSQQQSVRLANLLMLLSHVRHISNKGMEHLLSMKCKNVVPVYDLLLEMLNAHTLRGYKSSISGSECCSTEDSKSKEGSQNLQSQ
T1 sequence (P19785 whole entry, looked up): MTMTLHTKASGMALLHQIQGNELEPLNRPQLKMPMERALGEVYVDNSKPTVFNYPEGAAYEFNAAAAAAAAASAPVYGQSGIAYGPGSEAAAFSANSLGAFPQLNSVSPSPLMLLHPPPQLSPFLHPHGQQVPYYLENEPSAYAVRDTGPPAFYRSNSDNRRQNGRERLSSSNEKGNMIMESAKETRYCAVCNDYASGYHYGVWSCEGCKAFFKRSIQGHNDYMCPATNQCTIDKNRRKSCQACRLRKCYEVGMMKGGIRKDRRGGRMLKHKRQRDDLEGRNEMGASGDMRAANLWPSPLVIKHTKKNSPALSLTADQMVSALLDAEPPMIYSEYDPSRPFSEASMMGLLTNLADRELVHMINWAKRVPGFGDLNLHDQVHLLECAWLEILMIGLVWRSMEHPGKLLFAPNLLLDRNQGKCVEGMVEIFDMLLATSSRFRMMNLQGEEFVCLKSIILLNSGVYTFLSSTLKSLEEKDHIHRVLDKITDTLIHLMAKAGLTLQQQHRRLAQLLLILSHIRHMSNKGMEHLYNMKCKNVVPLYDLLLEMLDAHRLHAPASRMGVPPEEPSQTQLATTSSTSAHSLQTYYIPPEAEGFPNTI

RBA [1]: 8.5
SMILES: CCC(c1ccc(O)cc1C)C(CC)c1ccc(O)cc1C (configuration not stated)

RBA [1]: 15
Activity [2]: 13.7
Activity [3]: 27.2
Activity [4]: 25.4
Activity [5]: 31
Activity [6]: 13.7
Activity [7]: 13.3
Activity [8]: 37.5
Activity [9]: 52.1
Activity [10]: 50.5
Activity [11]: 19.8
Activity [12]: 41.9
inhibition [13]: 22%
inhibition [14]: 47%
inhibition [15]: 39%
SMILES: CCC(c1cc(O)ccc1C)C(CC)c1cc(O)ccc1C (configuration not stated)

RBA [1]: 32
SMILES: CCC(c1ccc(O)cc1O)C(CC)c1ccc(O)cc1O (configuration not stated)

RBA [1]: 4.2
Activity [2]: 13.7
Activity [3]: 40.6
Activity [4]: 41
Activity [5]: 41.5
Activity [6]: 13.7
Activity [16]: 25.1
Activity [8]: 47.8
Activity [9]: 41.6
Activity [10]: 38.5
Activity [17]: 16.7
SMILES: CCC(c1cc(O)ccc1Cl)C(CC)c1cc(O)ccc1Cl (configuration not stated)

RBA [1]: 6.5
SMILES: CCC(c1ccc(O)cc1F)C(CC)c1ccc(O)cc1F (configuration not stated)

RBA [1]: 1.6
SMILES: CCC(c1ccc(O)c(Cl)c1)C(CC)c1ccc(O)c(Cl)c1 (configuration not stated)

RBA [1]: < 0.01
SMILES: CCC(c1cc(O)ccc1O)C(CC)c1cc(O)ccc1O (configuration not stated)

RBA [1]: 0.07
SMILES: CCC(c1ccc(Cl)c(O)c1)C(CC)c1ccc(Cl)c(O)c1 (configuration not stated)

More lines, now with the values behind:

SMILES: CCC(c1ccc(O)c(N)c1)C(CC)c1ccc(O)c(N)c1 (configuration not stated)
RBA [1]: 5.6

SMILES: CCc1ccc(C(CC)C(CC)c2ccc(CC)c(O)c2)cc1O (configuration not stated)
RBA [1]: 0.04

SMILES: CCC(c1ccc(O)c(F)c1)C(CC)c1ccc(O)c(F)c1 (configuration not stated)
RBA [1]: 16

SMILES: CCC(c1ccc(CN(C)C)c(O)c1)C(CC)c1ccc(CN(C)C)c(O)c1 (configuration not stated)
RBA [1]: < 0.01

SMILES: CCC(c1ccc(O)c(CN(C)C)c1)C(CC)c1ccc(O)c(CN(C)C)c1 (configuration not stated)
RBA [1]: 0.04

SMILES: CCC(c1ccc(O)c(COC)c1)C(CC)c1ccc(O)c(COC)c1 (configuration not stated)
RBA [1]: 0.55

SMILES: CCC(c1ccc(O)c(C(C)=O)c1)C(CC)c1ccc(O)c(C(C)=O)c1 (configuration not stated)
RBA [1]: < 0.01

SMILES: CCC(c1ccc(COC)c(O)c1)C(CC)c1ccc(COC)c(O)c1 (configuration not stated)
RBA [1]: 0.03

SMILES: CCC(c1ccc(O)c(CO)c1)C(CC)c1ccc(O)c(CO)c1 (configuration not stated)
RBA [1]: 0.71

SMILES: CCC(c1ccc(O)c(Br)c1)C(CC)c1ccc(O)c(Br)c1 (configuration not stated)
RBA [1]: 0.25

SMILES: CCC(c1cccc(O)c1)C(CC)c1cccc(O)c1 (configuration not stated)
RBA [1]: 10
Activity [2]: 12.5
Activity [18]: 29.5
Activity [19]: 28.1
Activity [20]: 23.5
Activity [21]: 28.3
Activity [22]: 30.9
Activity [23]: 14.4
Activity [24]: 30.5
Activity [6]: 10.7
Activity [25]: 11.8
Activity [26]: 18.5
inhibition [27]: 27%
Weight (mg/g) [28]: 30.8%

SMILES: CCC(c1ccc(Br)c(O)c1)C(CC)c1ccc(Br)c(O)c1 (configuration not stated)
RBA [1]: 0.03
